Measured values reported in ChEMBL document CHEMBL1781932 (J Med Chem, 2011).
Values after ≈ are worked out from the molar mass of the structure shown.

Tests used:
Type in all cases: functional
Staphylococcus aureus [1] = experiment: Antimicrobial activity against tetracycline-susceptible Staphylococcus aureus isolate 101 by CLSI dilution method
Staphylococcus aureus [2] = experiment: Antimicrobial activity against methicillin-, tetracycline-resistant Staphylococcus aureus isolate 161 harboring tetM gene by CLSI dilution method
Staphylococcus aureus [3] = experiment: Antimicrobial activity against tetracycline-resistant Staphylococcus aureus isolate 158 harboring tetK gene by CLSI dilution method
Enterococcus faecalis [4] = experiment: Antimicrobial activity against tetracycline-susceptible Enterococcus faecalis isolate 103 by CLSI dilution method
Outline: (§1)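 Broth microdilution per CLSI in fresh cation-adjusted Mueller Hinton broth, kept at 4 °C before testing, with defibrinated horse blood added as appropriate. Strains were from ATCC. MIC in µg/mL. Runs were accepted when comparator antibiotics against ATCC quality-control strains fell within recommended ranges.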

Enterococcus faecalis [5] = experiment: Antimicrobial activity against tetracycline-resistant Enterococcus faecalis isolate 159 harboring […] gene by CLSI dilution method
Streptococcus pneumoniae [6] = experiment: Antimicrobial activity against tetracycline-susceptible Streptococcus pneumoniae isolate 106 by CLSI dilution method; outline: as §1
Streptococcus pneumoniae [7] = experiment: Antimicrobial activity against tetracycline-resistant Streptococcus pneumoniae isolate 160 harboring tetM gene by CLSI dilution method
Escherichia coli [8] = experiment: Antimicrobial activity against tetracycline-susceptible Escherichia coli isolate 107 by CLSI dilution method; outline: as §1
Escherichia coli [9] = experiment: Antimicrobial activity against tetracycline-resistant Escherichia coli isolate 155 harboring tetA gene by CLSI dilution method
Acinetobacter baumannii = experiment: Antimicrobial activity against tetracycline-susceptible Acinetobacter baumannii isolate 110 by CLSI dilution method; outline: as §1
Pseudomonas aeruginosa = experiment: Antimicrobial activity against tetracycline-susceptible Pseudomonas aeruginosa isolate 111 by CLSI dilution method; outline: as §1
Enterobacter cloacae = experiment: Antimicrobial activity against tetracycline-susceptible Enterobacter cloacae isolate 108 by CLSI dilution method; outline: as §1
Klebsiella pneumoniae [10] = experiment: Antimicrobial activity against tetracycline-susceptible Klebsiella pneumoniae isolate 109 by CLSI dilution method; outline: as §1
Klebsiella pneumoniae [11] = experiment: Antimicrobial activity against tetracycline-resistant Klebsiella pneumoniae isolate 153 harboring tetA gene by CLSI dilution method

Row | Compound | MIC (Staphylococcus aureus [1]) [µg/mL] | MIC (Staphylococcus aureus [2]) [µg/mL] | MIC (Staphylococcus aureus [3]) [µg/mL] | MIC (Enterococcus faecalis [4]) [µg/mL] | MIC (Enterococcus faecalis [5]) [µg/mL] | MIC (Streptococcus pneumoniae [6]) [µg/mL] | MIC (Streptococcus pneumoniae [7]) [µg/mL] | MIC (Escherichia coli [8]) [µg/mL] | MIC (Escherichia coli [9]) [µg/mL] | MIC (Acinetobacter baumannii) [µg/mL] | MIC (Pseudomonas aeruginosa) [µg/mL] | MIC (Enterobacter cloacae) [µg/mL] | MIC (Klebsiella pneumoniae [10]) [µg/mL] | MIC (Klebsiella pneumoniae [11]) [µg/mL]
1 | CNc1cccc2c(O)c3c(cc12)C[C@H]1C[C@H]2[C@H](N(C)C)C(O)=C(C(N)=O)C(=O)[C@@]2(O)C(O)=C1C3=O | 2 (≈ 4.05 µM) | 4 (≈ 8.11 µM) | 2 (≈ 4.05 µM) | 4 (≈ 8.11 µM) | 4 (≈ 8.11 µM) | 4 (≈ 8.11 µM) | 16 (≈ 32.4 µM) | > 32 | > 32 | 32 (≈ 64.8 µM) | > 32 | > 32 | > 32 | > 32
2 | CNCc1ccc2c(N(C)C)c3c(c(O)c2c1)C(=O)C1=C(O)[C@]2(O)C(=O)C(C(N)=O)=C(O)[C@@H](N(C)C)[C@@H]2C[C@@H]1C3 | 0.25 (≈ 0.454 µM) | 2 (≈ 3.63 µM) | 0.5 (≈ 0.908 µM) | 0.5 (≈ 0.908 µM) | 4 (≈ 7.26 µM) | 0.125 (≈ 0.227 µM) | 0.5 (≈ 0.908 µM) | 2 (≈ 3.63 µM) | 32 (≈ 58.1 µM) | 2 (≈ 3.63 µM) | > 32 | 8 (≈ 14.5 µM) | 4 (≈ 7.26 µM) | 32 (≈ 58.1 µM)
3 | COC1CN(Cc2ccc3cc4c(c(O)c3c2)C(=O)C2=C(O)[C@]3(O)C(=O)C(C(N)=O)=C(O)[C@@H](N(C)C)[C@@H]3C[C@@H]2C4)C1 | 1 (≈ 1.77 µM) | 4 (≈ 7.1 µM) | 0.5 (≈ 0.887 µM) | 1 (≈ 1.77 µM) | 8 (≈ 14.2 µM) | 0.0625 (≈ 0.111 µM) | 0.5 (≈ 0.887 µM) | 2 (≈ 3.55 µM) | 16 (≈ 28.4 µM) | 2 (≈ 3.55 µM) | > 32 | 8 (≈ 14.2 µM) | 4 (≈ 7.1 µM) | 16 (≈ 28.4 µM)
4 | CN(C)[C@@H]1C(O)=C(C(N)=O)C(=O)[C@@]2(O)C(O)=C3C(=O)c4c(cc5ccc(-c6cccnc6)cc5c4O)C[C@H]3C[C@@H]12 | 1 (≈ 1.85 µM) | 1 (≈ 1.85 µM) |  | 0.5 (≈ 0.923 µM) | 0.25 (≈ 0.462 µM) | > 32 | > 32 | > 32 | > 32 | > 32 | > 32 | > 32 | > 32 | > 32
5 | CN(C)[C@@H]1C(O)=C(C(N)=O)C(=O)[C@@]2(O)C(O)=C3C(=O)c4c(c(Cl)c5ccc(CN6CCC6)cc5c4O)C[C@H]3C[C@@H]12 | 1 (≈ 1.76 µM) | 2 (≈ 3.52 µM) | 1 (≈ 1.76 µM) | 0.25 (≈ 0.44 µM) | 2 (≈ 3.52 µM) |  | 0.5 (≈ 0.88 µM) | 2 (≈ 3.52 µM) | 16 (≈ 28.2 µM) | 2 (≈ 3.52 µM) | > 32 | 8 (≈ 14.1 µM) | 4 (≈ 7.04 µM) | 8 (≈ 14.1 µM)
6 | CN(C)c1c2c(c(O)c3cc(CN4CCC4)ccc13)C(=O)C1=C(O)[C@]3(O)C(=O)C(C(N)=O)=C(O)[C@@H](N(C)C)[C@@H]3C[C@@H]1C2 | 1 (≈ 1.73 µM) | 2 (≈ 3.47 µM) | 0.0625 (≈ 0.108 µM) | 0.125 (≈ 0.217 µM) | 2 (≈ 3.47 µM) | < 0.0156 | 0.125 (≈ 0.217 µM) | 2 (≈ 3.47 µM) |  | 1 (≈ 1.73 µM) | 32 (≈ 55.5 µM) | 8 (≈ 13.9 µM) | 4 (≈ 6.94 µM) | 16 (≈ 27.7 µM)
7 | CN(C)Cc1ccc2c(N(C)C)c3c(c(O)c2c1)C(=O)C1=C(O)[C@]2(O)C(=O)C(C(N)=O)=C(O)[C@@H](N(C)C)[C@@H]2C[C@@H]1C3 | 0.25 (≈ 0.443 µM) | 2 (≈ 3.54 µM) | 0.25 (≈ 0.443 µM) | 0.25 (≈ 0.443 µM) | 2 (≈ 3.54 µM) | < 0.0156 | 0.25 (≈ 0.443 µM) | 2 (≈ 3.54 µM) |  | 16 (≈ 28.3 µM) | > 32 | 32 (≈ 56.7 µM) | 8 (≈ 14.2 µM) | 
8 | CN(C)[C@@H]1C(O)=C(C(N)=O)C(=O)[C@@]2(O)C(O)=C3C(=O)c4c(cc5ccc(CN6CCCCC6)cc5c4O)C[C@H]3C[C@@H]12 | 0.5 (≈ 0.89 µM) | 2 (≈ 3.56 µM) | 0.5 (≈ 0.89 µM) | 0.5 (≈ 0.89 µM) | 2 (≈ 3.56 µM) | 0.125 (≈ 0.223 µM) | 0.25 (≈ 0.445 µM) | 2 (≈ 3.56 µM) |  | 1 (≈ 1.78 µM) | > 32 | 8 (≈ 14.2 µM) | 8 (≈ 14.2 µM) | 8 (≈ 14.2 µM)
9 | COc1cccc2c(O)c3c(cc12)C[C@H]1C[C@H]2[C@H](N(C)C)C(O)=C(C(N)=O)C(=O)[C@@]2(O)C(O)=C1C3=O |  | 0.5 (≈ 1.01 µM) |  | 0.5 (≈ 1.01 µM) | 1 (≈ 2.02 µM) | 2 (≈ 4.04 µM) | 4 (≈ 8.09 µM) | > 32 | > 32 | 32 (≈ 64.7 µM) | > 32 | > 32 | > 32 | > 32
10 | CN(C)c1cccc2c(O)c3c(cc12)C[C@H]1C[C@H]2[C@H](N(C)C)C(O)=C(C(N)=O)C(=O)[C@@]2(O)C(O)=C1C3=O | 1 (≈ 1.97 µM) | 2 (≈ 3.94 µM) | 1 (≈ 1.97 µM) | 1 (≈ 1.97 µM) | 2 (≈ 3.94 µM) | 4 (≈ 7.88 µM) | 8 (≈ 15.8 µM) |  | > 32 | 16 (≈ 31.5 µM) | > 32 | > 32 | > 32 | > 32
